We go through 23 compounds from ChEMBL document CHEMBL1140253, “Synthesis of functionalized acetophenones as protein tyrosine phosphatase 1B inhibitors” (Bioorg Med Chem Lett, 2005).

One assay deals with T1, Tyrosine-protein phosphatase non-receptor type 1 (Mus musculus) (UniProt P35821).
T1 sequence (whole entry): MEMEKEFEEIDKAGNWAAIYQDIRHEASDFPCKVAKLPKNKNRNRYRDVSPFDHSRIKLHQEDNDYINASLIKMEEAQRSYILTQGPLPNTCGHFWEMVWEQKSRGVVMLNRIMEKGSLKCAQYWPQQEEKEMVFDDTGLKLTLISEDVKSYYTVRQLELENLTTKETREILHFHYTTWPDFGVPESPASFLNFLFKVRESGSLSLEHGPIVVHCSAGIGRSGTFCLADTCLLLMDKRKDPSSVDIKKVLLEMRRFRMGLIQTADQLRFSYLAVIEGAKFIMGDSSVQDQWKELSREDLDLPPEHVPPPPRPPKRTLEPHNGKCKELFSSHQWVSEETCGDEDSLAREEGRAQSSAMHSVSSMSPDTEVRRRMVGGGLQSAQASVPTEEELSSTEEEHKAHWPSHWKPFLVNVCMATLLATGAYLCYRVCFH
Briefly: (§1) In vitro inhibitory activity against PTP1B at 100 uM 10 min incubation. Summed up: (§2)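 p-Nitrophenylphosphate (10 mM) as substrate in 50 mM HEPES buffer, pH 7, with 1 mM EDTA and DTT. Compounds tested at 100 µM, with sodium vanadate as reference control. Result given as percent inhibition of phosphatase activity, mean of three independent experiments.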
For orientation: inhibition means the relative decrease from the control value, in per cent. With `COc1ccc(C(=O)Oc2cc3occc3cc2C(C)=O)cc1OC`, the inhibition entry was “No inhibition”.

The compound `CC(=O)c1ccc(OCCc2ccccc2)cc1O` displayed an inhibition of 38.6%.

Turning to `N#CCOc1ccc(/C(O)=C/C(=O)c2ccc(F)cc2)c(O)c1`, the inhibition result was “No inhibition”.

`CC(=O)c1ccc(OCC#N)cc1OC(=O)c1ccccc1`: the inhibition turned out to be 12.8%.

Take `CC(=O)c1cc2ccoc2cc1O`: the inhibition was found to be 19.1%.

With `CC(=O)c1ccc(OCCO)cc1O`, the inhibition result is “No inhibition”.

In the case of `O=C(/C=C(\O)c1ccc(OCCc2ccccc2)cc1O)c1ccc(F)cc1`, the inhibition entry was “No inhibition”.

With `CC(=O)c1ccc(OCCc2ccccc2)cc1OC(=O)c1ccc(F)cc1`, the inhibition result was “No inhibition”.

`CC(=O)c1ccc(OCC#N)cc1O`: the inhibition was 22.4%.

Take `N#CCOc1ccc(/C(O)=C/C(=O)c2ccccc2)c(O)c1`: the inhibition entry is “No inhibition”.

Take `CC(=O)c1ccc(OCC2CO2)cc1O` (stereo not drawn): the inhibition amounted to 22.4%.

Turning to `CC(=O)c1ccc2occc2c1O`, the inhibition entry is “No inhibition”.

For `C=CCOc1ccc(C(C)=O)c(O)c1`, the inhibition entry was “No inhibition”.

As to `CC(=O)c1ccc2occc2c1OC(=O)c1ccc(C(F)(F)F)cc1`, the inhibition was found to be 32.4%.

As for `CC(=O)c1ccc(OCC#N)cc1OC(=O)c1ccc(F)cc1`, the inhibition entry was “No inhibition”.

For `CC(=O)c1ccc2occc2c1OC(=O)c1ccc(Cl)c(Cl)c1`, the inhibition was 54.1%.

For `O=C(/C=C(\O)c1ccc2occc2c1O)c1ccc(C(F)(F)F)cc1`, the inhibition entry is “No inhibition”.

`CC(=O)c1ccc2occc2c1OC(=O)c1ccccc1` returned an inhibition of 43.2%.

In turn, `CC(=O)c1cc2ccoc2cc1OC(=O)c1ccc2c(c1)OCO2` gave an inhibition of 34%.

For the compound `CC(=O)c1cc2ccoc2cc1OC(=O)c1ccccc1`, the inhibition result is “No inhibition”.

As for `COc1cccc(C(=O)Oc2cc3occc3cc2C(C)=O)c1`, the inhibition is 8.1%.

Compound `COc1ccc(C(=O)Oc2cc3occc3cc2C(C)=O)cc1` gave an inhibition of 13.5%.

In the next assay the target is Tyrosine-protein phosphatase non-receptor type 1 (Mus musculus) (UniProt P35821). Described as §1. Put shortly: as §2
As to SODIUM ORTHOVANAD, the inhibition was 56.2%.
